Results published in PMC11967334 (RSC Advances, 2025).

Columns and labels:
[1] = target: MMP-2 (Homo sapiens, UniProt P08253); test: In vitro MMP-2 inhibition, colorimetric kit; assay type: biochemical; settings: read-out: MMP-2 IC50
[2] = target: MMP-9 (Homo sapiens, UniProt P14780); test: In vitro MMP-9 inhibition, colorimetric kit; assay type: biochemical
[3] = tested on: Wi-38 cells; test: MTT cytotoxicity on normal human fibroblasts; assay type: cell-based
Summary of the method: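 Normal human lung fibroblasts (Wi-38) were exposed to free s-triazine dendrimers and their conjugates, and viability was read by MTT assay. Safety was expressed as EC100 in μM, the concentration giving 100% growth of normal cells, as mean ± SEM of three measurements. Groups were compared by one-way ANOVA with Tukey's test at p < 0.05.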

[4] = tested on: MCF-7 cells; test: MTT cytotoxicity on breast cancer cells; assay type: cell-based, human
Summary of the method: (§1)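 Test compounds (free s-triazine dendrimers and their quercetin, lactobionic acid and PEG conjugates) were screened by MTT assay against MCF-7 breast and HepG-2 hepatocellular carcinoma cells. IC50 values are reported in μM as mean ± SEM of three measurements. Differences were tested by one-way ANOVA with Tukey's test, with p < 0.05 taken as significant. SI was tabulated against Wi-38 values.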

[5] = tested on: HepG-2 cells; test: MTT cytotoxicity on hepatocellular carcinoma cells; assay type: cell-based, human
Summary of the method: as §1

[6] = tested on: MCF-7 cells; test: Flow cytometric annexin V/PI analysis of apoptosis; assay type: cell-based, human; settings: MCF-7, 72 h, mean ± SEM
[7] = tested on: HepG-2 cells; test: Flow cytometric annexin V/PI analysis of apoptosis; assay type: cell-based, human; settings: HepG-2, 72 h, mean ± SEM
[8] = tested on: VEGF; test: VEGF gene expression by quantitative real-time PCR; assay type: cell-based, human; settings: MCF-7, compared to untreated cells, mean ± SEM
[9] = tested on: VEGF; test: VEGF gene expression by quantitative real-time PCR; assay type: cell-based, human; settings: HepG-2, compared to untreated cells, mean ± SEM
[10] = selectivity index versus normal Wi-38 cells

MMP-9, sequence (P14780 94-707): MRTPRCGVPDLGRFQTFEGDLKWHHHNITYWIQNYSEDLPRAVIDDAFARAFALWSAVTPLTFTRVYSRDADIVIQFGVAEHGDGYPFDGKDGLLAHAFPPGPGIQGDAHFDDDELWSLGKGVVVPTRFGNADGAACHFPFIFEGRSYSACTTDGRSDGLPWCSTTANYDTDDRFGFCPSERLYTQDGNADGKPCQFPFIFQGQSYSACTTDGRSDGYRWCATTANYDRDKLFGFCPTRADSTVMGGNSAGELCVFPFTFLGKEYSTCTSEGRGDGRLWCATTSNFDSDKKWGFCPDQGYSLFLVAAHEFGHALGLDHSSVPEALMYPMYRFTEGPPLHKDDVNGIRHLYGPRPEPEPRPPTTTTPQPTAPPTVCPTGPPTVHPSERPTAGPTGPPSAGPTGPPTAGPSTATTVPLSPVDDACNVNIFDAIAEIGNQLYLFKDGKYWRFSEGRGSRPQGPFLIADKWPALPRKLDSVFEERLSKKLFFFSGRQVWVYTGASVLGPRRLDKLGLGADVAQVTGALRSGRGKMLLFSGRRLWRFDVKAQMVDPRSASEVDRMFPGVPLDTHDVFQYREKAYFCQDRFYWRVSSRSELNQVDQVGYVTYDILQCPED
MMP-2, sequence (P08253 110-446 limits assumed): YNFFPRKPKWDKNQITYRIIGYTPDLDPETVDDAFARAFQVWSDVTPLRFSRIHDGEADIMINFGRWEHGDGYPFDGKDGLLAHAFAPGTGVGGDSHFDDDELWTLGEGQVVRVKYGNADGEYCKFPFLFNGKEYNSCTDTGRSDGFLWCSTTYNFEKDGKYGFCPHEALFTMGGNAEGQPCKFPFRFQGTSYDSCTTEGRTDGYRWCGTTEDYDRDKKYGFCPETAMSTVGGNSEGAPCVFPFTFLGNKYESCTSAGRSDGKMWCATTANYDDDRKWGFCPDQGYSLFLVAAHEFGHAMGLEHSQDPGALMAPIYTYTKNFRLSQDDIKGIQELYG

| IC50 [1] [µM] | MMP-2/MMP-9 selectivity ([2]; SI = IC50 (MMP-2)/IC50 (MMP-9), text: folds) | IC50 ([2]; read-out: MMP-9 IC50) [µM] | SMILES | IC50 ([3]; Homo sapiens, WI-38, read-out: Wi-38 IC50) [µM] | EC100 ([3]; effective safe concentration at 100% cell viability, Wi-38, 72 h, mean ± SEM) [µM] | IC50 ([4]; Homo sapiens, MCF7, 72 h, read-out: MCF-7 IC50) [µM] | MCF-7 SI [4, 10] | selectivity index (SI) ([4]; stated for MCF-7 and HepG-2 together, versus Wi-38) | IC50 ([5]; Homo sapiens, HepG2, 72 h, read-out: HepG-2 IC50) [µM] | HepG-2 SI [5, 10] | Total % of the apoptotic population [6] [%] | Total % of the apoptotic population [7] [%] | VEGF relative fold change [8] | VEGF relative fold change [9] |
| --- | --- | --- | --- | --- | --- | --- | --- | --- | --- | --- | --- | --- | --- | --- |
| 0.299 | 1.08 | 0.277 | COc1ccc(S(=O)(=O)N(CC(=O)NO)CC(C)C)cc1 [NNGH, N-isobutyl-N-(4-methoxyphenylsulfonyl)glycyl hydroxamic acid] | – | – | – | – | – | – | – | – | – | – | – |
| – | – | – | O=c1c(O)c(-c2ccc(O)c(O)c2)oc2cc(O)cc(O)c12 [Qur, quercetin] | 294 ± 12.6 | 70.57 ± 0.950 | 35.3 ± 0.475 | 8.339 | ~8.5 | 34.32 ± 0.128 | 8.573 | 47.00 ± 1.83 | 24.20 ± 0.895 | 0.683 ± 0.029 | 0.708 ± 0.012 |
